Laboratory results as given in ChEMBL document CHEMBL4513216, “Probing the Open Global Health Chemical Diversity Library for Multistage-Active Starting Points for Next-Generation Antimalarials” (ACS Infect Dis, 2020).

Experiment: Toxicity liver stage against HepG2, at 10uM
Assay type: cell-based
Design: test concentration 10 uM, cell line HepG2-A16-CD81EGFP
Details: human, HepG2-A16-CD81EGFP cells; read-out: INHIBITION
Procedure, shortened: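 Uninfected HepG2-A16-CD81EGFP cells, 3 × 10^3 per well, 1536-well, plated on prespotted compound at 10 μM final, parasite-free screening media added to match infected plates; puromycin 10 μM positive, DMSO 0.5% negative; run in parallel with 48 h PbLuc assay at 37 °C, 5% CO2; viability by CellTiter-Glo luminescence, normalized to controls.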

Structure (SMILES) | cytotoxicity at 10 µM [%]
O=C(c1ncn2c(C3CCN(CC4CC4)CC3)ccnc12)N1CCCC1 | -3
CN1CCO[C@@H]2CN(C(=O)c3ccc4[nH]ccc4c3)CC[C@@H]2C1 | -108
CCCn1ncc(CN2C[C@@H]3CCCN3C[C@H]2Cc2ccccc2)c1C | -16.3
CNCc1cc(F)ccc1Oc1ccc(F)cc1 | -1
O=C(NCc1cc2n(n1)CCCN(Cc1ccc(Cl)s1)C2)C1CCC1 | 5.46
O=C(CCn1ccc2ccc(Cl)cc21)NCc1ccc(C(=O)O)cc1 | -0.411
NC(=O)c1c(NC(=O)CCC(=O)O)sc2c1CCc1ccccc1-2 | -1.99
N#CCCNC(=O)CN1CC(n2cccn2)C1 | -7.29
CSCC(C)N(C)C(=O)c1nn(-c2ccc(F)cc2C)cc1O (stereo unspecified) | 0.618
COc1ccc([C@@H]2C[C@H](NC(C)=O)C[C@H](CCc3ccccc3)O2)cn1 | -3.13
Cc1nc(C)n(C2CCCN(C(=O)c3nc(C)n4ccccc34)C2)n1 (stereo unspecified) | -10.9
O=C(C1CC=CC1)N1C[C@@H]2[C@@H](C1)OCC(=O)N2Cc1cccnc1 | 2.45
COCCN1C(=O)CO[C@H]2CN(S(=O)(=O)c3ccccc3)C[C@H]21 | -0.843
CN1CCC(N(Cc2ccco2)S(=O)(=O)c2ccc(Cl)cc2)CC1 | -1.1
O=C(NCc1nc(C2CCCCC2)no1)C1CC(=O)N(C2CC2)C1 (stereo unspecified) | 1.5
CCCNC(=O)C(C)NC(=O)Nc1ccccc1SC(F)F (stereo unspecified) | 5.09
Fc1cccc(-c2nc(CN3CCOC(Cn4cccn4)C3)co2)c1 (stereo unspecified) | -5.6
Cc1[nH]ccc1C(=O)NCc1ncoc1C | -2.45
CCOc1ccccc1OC1CCN(C(=O)c2csnn2)CC1 | -5.5
OCCN1CCN(CC(O)c2cc(Cl)ccc2Cl)CC1 (stereo unspecified) | -3.03
CC(=O)Nc1nc(C(=O)N2CCCC2c2ccccc2C)cs1 (stereo unspecified) | -2.27

Structure (SMILES) | cytotoxicity at 10 µM [%]
Cn1cc(CNC2CC3(CCN(S(C)(=O)=O)CC3)c3ccccc32)cn1 (stereo unspecified) | -110
Cc1ncsc1-c1ccn(CC(=O)Nc2cnn(C)n2)n1 | 93.8
Cc1ccc(NC(=O)[C@H]2C[C@H](C(=O)O)CN(CC3CC3)C2)cn1 | 0.999
NC(=O)C1CN(C(=O)Nc2ccccc2N2CCCCCC2)CCO1 (stereo unspecified) | -6.31
CC(C)COCC(NC(=O)c1cnccn1)c1ccco1 (stereo unspecified) | -13.8
CCS(=O)(=O)CC(=O)N1CCCC1c1noc(C2CC2)n1 (stereo unspecified) | -12.9
CC(CCS(C)(=O)=O)NC(=O)NCc1ccc2ccccc2c1 (stereo unspecified) | -137
Cc1ocnc1C(=O)N1CCN(CCOc2ccccc2)CC1 | 1.12
CCc1nnc2n1CCN(CC(=O)Nc1cc(C)nn1C)C2 | 6.98
Cc1ccccc1CC(=O)N1CCc2c(ncnc2N2CCOCC2)C1 | -3.39
Cc1noc(C)c1CNC(=O)N1CCC(C(O)c2ccccc2)CC1 (stereo unspecified) | -9.41
O=C(CCN1CCCO1)NC1CCCN(CC2CCCCC2)C1 (stereo unspecified) | 7.3
Cc1cc(CNc2ccccc2N2CCCCC2)no1 | -1.31
Cc1cccc(CN2CCn3cc(Cn4cccn4)nc3C2)n1 | 3.27
Cc1nn(C)c(C)c1OCC(=O)NCc1cccc(C(=O)O)c1 | -3.83
CCc1ccc(S(=O)(=O)N2CCCC(c3ncc[nH]3)C2)s1 (stereo unspecified) | 12.8
O=C(NCc1cc[nH]n1)NCC(c1ccccc1)N1CCOCC1 (stereo unspecified) | -3.39
CCn1cc(CN2CCCn3nc(CCC(=O)NCCO)cc3C2)cn1 | -18.2
CC1=C(CCN2C[C@H](O)[C@@H](N3CCOCC3)C2)C(C)(C)CCC1 | -0.128
CN(C)C(=O)c1cccc(CN2CCOC(Cn3cccn3)C2)c1 (stereo unspecified) | -0.29
c1cncc(NCCNC2CCSC2)c1 (stereo unspecified) | -3.22

Structure (SMILES) | cytotoxicity at 10 µM [%]
Cc1noc(CCCC(=O)N2CCN(C)CC2c2ccccc2)n1 (stereo unspecified) | -6.73
CCN1C(=O)CC[C@@H]2[C@H]1CCN2S(=O)(=O)Cc1ccc(C)cc1 | 0.0218
CCSc1cncc(N2CCC(C(=O)NC(C)C(C)C)CC2)n1 (stereo unspecified) | -1.81
c1ccc(O[C@H]2CC[C@H]3[C@H]2OCCN3Cc2nccs2)nc1 | -12.6
CC(C)(C(N)=O)S(=O)(=O)c1ccc(Br)cc1 | 4.4
CC(C)N(Cc1ccc(C#N)cc1)C(=O)Nc1ccccn1 | -0.518
O=C([C@H]1COC[C@H]2CN(c3ccncn3)C[C@H]21)N1CCCC1 | -140
CCNc1ncc(C(=O)NC2COC3(CCCC3)C2)cn1 (stereo unspecified) | -4.53
O=C1CSC(c2ccc3c(c2)OCO3)c2cn[nH]c2N1 (stereo unspecified) | 4.29
O=C(NCCCc1nc(=O)[nH][nH]1)c1ccc(Cl)cn1 | -47.6
O=C1NCC2(CCCN(C(=O)Cn3nc4ccccc4n3)CC2)O1 (stereo unspecified) | -3.45
Cn1cccc(NC(=O)N2CCC(COCc3ccccc3)C2)c1=O (stereo unspecified) | 3.67
CCC(C)NC(=O)CS(=O)(=O)Cc1cc(Cl)c2c(c1)OCCCO2 (stereo unspecified) | 2.19
CC(C)c1nc2cc(NC(=O)Cn3ccc(=O)[nH]c3=O)ccc2o1 | 1.73
CC(C)S(=O)(=O)CCN1CCN(C(C#N)c2ccccc2)CC1 (stereo unspecified) | 0.401
Oc1cccc(CN2CCN(c3nccc(CCC(F)(F)F)n3)CC2)c1 | -18.7
Cc1cc(C)n(CC2CCCN2C(=O)c2c[nH]c(=O)c(Cl)c2)n1 (stereo unspecified) | 1.53
Cc1noc(C)c1CCC(=O)N1CCN(CCn2cccn2)CC1 | -24.2
CN(CCC(=O)N1CCc2sccc2C1)Cc1cc(Br)cs1 | -14.8
Cc1oc(C(=O)O)cc1S(=O)(=O)Nc1ccc(Cl)cc1F | -0.354
COc1cccc(-c2cccc(-c3ccn(CC4COCCO4)n3)c2)n1 (stereo unspecified) | -3.81

Structure (SMILES) | cytotoxicity at 10 µM [%]
O=C(Cc1ccccc1)N1CCOC(c2nc(-c3ncccn3)no2)C1 (stereo unspecified) | -22.6
CCCN1CCCC2(CCN(C(=O)CCCn3cncn3)C2)C1=O (stereo unspecified) | -1.84
O=C1NC(c2cnc(C3CCC3)s2)Nc2ncccc21 (stereo unspecified) | 0.992
CCOC1COC2(CCN(Cc3ccco3)CC2)C1 (stereo unspecified) | -2.98
O=C(NCCCn1ccnc1)NCC(c1ccco1)N1CCCCC1 (stereo unspecified) | 5.71
Cn1cc(CCC(=O)N2C[C@@H]3CC[C@H]2CN(Cc2ccccc2)C3)cn1 | -1.97
CC(C)Oc1ncccc1CNC(=O)N1CCC(n2cccc2)CC1 | 3.48
CCOCc1cccc(NCc2c[nH]nc2-c2cccnc2)c1 | -3.9
O=S(=O)(CCNC1CCc2ncnn2C1)c1ccc(Cl)cc1 (stereo unspecified) | -32.2
CC1COCCN1C(=O)COc1ccc(Oc2ccccn2)cc1 (stereo unspecified) | -8.87
CC1N(c2cnn(C)c2)C(=O)COC12CCN(c1ncccn1)CC2 (stereo unspecified) | 0.952
Cc1noc(C)c1CN1CC[C@H]2OCC[C@@H](C(=O)NCC3CC3)[C@@H]2C1 | -8.55
Cc1nn(C)c(N(C)C)c1CNCC(O)COc1ccccc1 (stereo unspecified) | -0.0582
COCC(NC(=O)c1ccoc1)c1ccc(C)o1 (stereo unspecified) | 3.6
O=C(N[C@@H]1c2ccccc2C[C@@H]1O)C1CCN(Cc2ccco2)CC1 | -0.647
O=C1OC2(CCNCC2)CN1CC(=O)N1CCCC1c1nccs1 (stereo unspecified) | -4.92
C[C@@H]1CN(Cc2nnc(-c3cccnc3)o2)CC[C@]1(C)O | 10.1
CC(CC#N)N(C)Cc1ccccc1Cl (stereo unspecified) | -8.67
